# NCF1 inh: blocks human p47phox regulatory protein of NADPH oxidases | P14598 | p47phox/p22phox peptide binding, fluorescence polarization, 2 h | inhibition, % at 24.7 µM | 220,000 compounds, 0.53% hits | AID 1274
# eIF4E-4G inh: eIF4E/eIF4G interaction inhibition in translation initiation; TR-FRET eIF4E-eIF4GI(517-606) binding, 2 h; 220,000 compounds, 0.37% hits; AID 782; inhibition, % at 21.7 µM
# Tb MetRS inh: Trypanosoma brucei MetRS inhibition. purified T. brucei MetRS, ATP depletion, Kinase-Glo luminescence. inhibition, % at 11.9 µM. 360,000 compounds, 0.4% hits. AID 624268;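 active = inhibition above a per-plate cutoff of the control wells' mean inhibition plus 3 SD, cut at about 5.5% in these data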
#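 Dosing: 11.9 µM compound single dose, 0.9% DMSO; Assay system: purified T. brucei MetRS enzyme; Measured by: Kinase-Glo luciferase luminescence reporting remaining unconsumed ATP; Schedule: 15 min plus 2 h at 25 °C.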
# p97 inhibitor: human p97 ATPase inhibition; AID 1481; inhibition, % at 8 µM; 220,000 compounds, 0.42% hits; recombinant p97 ATPase, Kinase-Glo ATP luminescence, 3 h; in the data active = inhibition above about 15%
# SUMO HTRF inh: inhibitors of human SUMOylation (UBC9); AID 2006; inhibition, % at 35 µM; P63279; 290,000 compounds, 0.36% hits; HTRF SUMOylation assay, SAE1/SAE2 + UBC9, in vitro; in the data active = inhibition above about 50%, passing the limit was not always enough
# 14-3-3 Bad inh: disrupts binding of bovine 14-3-3 zeta to phospho-Bad peptide; 220,000 compounds, 0.71% hits; P63103; inhibition, % at 21.7 µM; TR-FRET 14-3-3zeta/Dy647-pBad peptide displacement, 1 h;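 active = inhibition above about 70%, limit read from the data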
# A number is an active result; 0 = inactive; - = not tested or not shown; + = active, no number; [ ] = remark or other dose. Rows were chosen to be rich in hits. Some 1.6% of all compounds tested hit in one or more screens of this group.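 The calls were made as follows, unless noted: active = inhibition above about 30% (limit read from the data); inactive = the rest.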
SMILES,NCF1 inh,eIF4E-4G inh,Tb MetRS inh,p97 inhibitor,SUMO HTRF inh,14-3-3 Bad inh
O=[N+]([O-])c1ccc(-c2cnc(NO)nc2)cc1,0,0,0,0,0,0
CC1(C)CC(=O)c2ccc(OCc3ccc([N+](=O)[O-])cc3)cc2O1,0,34,0,0,0,0
Cc1cc2nc(-c3ccc(F)cc3)c(Cc3cccc(Cl)c3)n2c(C)c1Br,-,-,0,-,-,-
CCC1=NN2C(=N)/C(=C\c3cccn3-c3ccc(Br)cc3)C(=O)N=C2S1,42.5,0,0,0,0,79.4
CCN(Cc1ccccc1)c1ccccc1,-,-,0,-,-,-
S=C(Nc1cccc(Cl)c1Cl)N1CCC2(CC1)OCCO2,0,91,0,0,0,0
O=S(=O)(Nc1ccccc1)c1ccc2c(c1)CCO2,0,0,0,0,0,0
C/C(=N\NC(=O)c1cccnc1)c1ccc(C)c([N+](=O)[O-])c1,0,0,0,0,0,0
CC(=O)N1N=C(c2cccc([N+](=O)[O-])c2)OC1(C)CC(=O)Nc1ccccc1 (centres undefined),0,0,0,0,0,81.1[fluorescence artefact?]
Cc1cc(C(=O)N/N=C/c2c(C)[nH]c3ccccc23)n[nH]1,0,0,0,0,0,0
CCCCCCCCCCCCOC1OC(CO)C(O)C(O)C1NC(C)=O (centres undefined),0,0,0,0,0,0
O=C(CC1SC(=Nc2ccccc2)N(CCCO)C1=O)Nc1ccc(Cl)cc1 (centres undefined),0,0,14,0,0,0
COc1ccc(C(=O)NC(=O)COC(=O)c2ccc3ncsc3c2)cc1,0,0,-,0,68,78
Cc1noc(C)c1C(=O)N1CCCc2ccccc21,53,0,0,0,0,0
COc1ccc(CN2C(=O)Cc3c2nc(N)c2c(N)nc(N4CCOCC4)c(C#N)c32)cc1,0,0,0,0,101,0
COc1cccc(CN2CCC2(C)C(=O)Nc2cccc(Oc3ccccc3)c2)c1F (centres undefined),-,-,0,-,-,-
Cc1cc(O)cc(O)c1-c1onc(C(F)(F)F)c1-c1cscn1,0,0,0,0,0,0
COc1ccc(OC)c(C2Nc3c(Cl)ccc(C(=O)O)c3C3C=CCC32)c1 (centres undefined),0,0,0,0,0,0
CC(NC(=O)Nc1nnc(C(F)(F)F)s1)N1C(=O)C2C3C=CC(C3)C2C1=O (centres undefined),0,0,0,0,0,79
COC(=O)C[C@H]1C=C[C@H](NC(=O)Nc2ccccc2F)[C@@H](CO)O1,-,-,0,-,-,-
CCC(=O)NC(c1ccc(C)cc1)c1cc(Cl)c2cccnc2c1O (centres undefined),-,-,0,-,-,-
CC(=O)Nc1cccc(Oc2nc(NCCN(C)C)nc3ccsc23)c1,-,-,0,-,-,-
CCCNC(=O)c1ccc2c(=O)c(O)c(-c3ccsc3)[nH]c2c1,0,0,0,-,53,0
O=C(CSc1nc2ccccc2[nH]1)Nc1ccc2[nH]c(=O)[nH]c2c1,-,-,0,-,-,-
COC(=O)COc1ccc(S(=O)(=O)Nc2ccccc2SC)cc1,90.8,0,0,0,0,0
SMILES,NCF1 inh,eIF4E-4G inh,Tb MetRS inh,p97 inhibitor,SUMO HTRF inh,14-3-3 Bad inh
COc1ccc(NS(=O)(=O)c2cccc(C(=O)NNC(=O)c3cc(S(N)(=O)=O)ccc3OC)c2)cc1,-,-,0,-,-,-
CCCCOc1ccc(C(=O)NCc2ccccn2)cc1,38.1,0,0,0,0,0
CCOC(=O)C1CCCN(Cc2ccccc2Cl)C1 (centres undefined),0,0,0,0,0,70.8
O=[N+]([O-])c1cc(C2Nc3cccc4cccc(c34)N2)ccc1Cl,0,0,0,0,59,0
COc1ccc(CCN2CC(C(=O)N(C)Cc3c(C)n[nH]c3C)CCC2=O)cc1 (centres undefined),-,-,0,-,0,-
CCN1CCN(CCOc2ccc(Br)cc2C)CC1,0,0,0,0,0,89
CCOC(=O)c1c(-c2ccccc2)oc2ccc(OC(C)C(=O)O)cc12 (centres undefined),0,0,0,0,55,0
CSc1cccc(N2C(=O)C3CCCN3C2=S)c1 (centres undefined),-,-,0,-,0,-
O=C(Nc1nccs1)C1CC=CCC1 (centres undefined),-,-,0,-,0,-
COc1cc2oc(-c3ccc(O)cc3)cc(=O)c2c(OC)c1O,0,0,0,0,0,0
